Laboratory results from ChEMBL document CHEMBL2016577, “Preparation, antibacterial evaluation and preliminary structure-activity relationship (SAR) study of benzothiazol- and benzoxazol-2-amine derivatives” (Bioorg Med Chem Lett, 2012).
In brackets after ≈: the same amount, converted by molar mass.

Experiments:
Staphylococcus aureus [1] = experiment: Antibacterial activity against Staphylococcus aureus ATCC 25923 after 16 hrs by broth microdilution method; type: functional; conditions: ATCC 25923, 16 h
Enterococcus faecalis [2] = experiment: Antibacterial activity against Enterococcus faecalis ATCC 29212 after 16 hrs by broth microdilution method; type: functional; conditions: ATCC 29212, 16 h
Escherichia coli [3] = experiment: Antibacterial activity against Escherichia coli ATCC 29425 after 16 hrs by broth microdilution method; type: functional; conditions: ATCC 29425, 16 h
Staphylococcus aureus [4] = experiment: Antibacterial activity against methicillin-susceptible Staphylococcus aureus after 16 hrs by broth microdilution method; type: functional
Method in brief: (§1)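 Clinical isolates, including strains resistant to common antimicrobials, tested by the standard broth dilution method. The read-out is the minimum inhibitory concentration in μg/mL. Each value is representative of three independent determinations.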

Staphylococcus aureus [5] = experiment: Antibacterial activity against methicillin-resistant Staphylococcus aureus after 16 hrs by broth microdilution method; type: functional; method in brief: as §1
Streptococcus pneumoniae [6] = experiment: Antibacterial activity against penicillin-susceptible Streptococcus pneumoniae after 16 hrs by broth microdilution method; type: functional
Streptococcus pneumoniae [7] = experiment: Antibacterial activity against penicillin-resistant Streptococcus pneumoniae after 16 hrs by broth microdilution method; type: functional; method in brief: as §1
Enterococcus faecalis [8] = experiment: Antibacterial activity against vancomycin-susceptible Enterococcus faecalis after 16 hrs by broth microdilution method; type: functional
Enterococcus faecalis [9] = experiment: Antibacterial activity against vancomycin-resistant Enterococcus faecalis after 16 hrs by broth microdilution method; type: functional; method in brief: as §1
Enterococcus faecium [10] = experiment: Antibacterial activity against vancomycin-susceptible Enterococcus faecium after 16 hrs by broth microdilution method; type: functional; method in brief: as §1
Enterococcus faecium [11] = experiment: Antibacterial activity against vancomycin-resistant Enterococcus faecium after 16 hrs by broth microdilution method; type: functional; method in brief: as §1
Escherichia coli [12] = experiment: Antibacterial activity against Escherichia coli clinical isolate after 16 hrs by 2-fold microdilution method; type: functional
HEK293 = experiment: Cytotoxicity against human HEK293 cells after 48 hrs by MTT assay; type: cell-based; conditions: HEK293, 48 h
Method in brief: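 Standard MTT assay in Human Embryonic Kidney 293 cells, with 64 μg/mL as the top concentration tested. IC50 came from three independent experiments.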

Albumin = Albumin (Bos taurus, UniProt P02769); experiment: Binding affinity to bovine serum albumin BY HPLC analysis; type: ADME; conditions: cattle, isolated protein
Sequence of Albumin (P02769 whole entry): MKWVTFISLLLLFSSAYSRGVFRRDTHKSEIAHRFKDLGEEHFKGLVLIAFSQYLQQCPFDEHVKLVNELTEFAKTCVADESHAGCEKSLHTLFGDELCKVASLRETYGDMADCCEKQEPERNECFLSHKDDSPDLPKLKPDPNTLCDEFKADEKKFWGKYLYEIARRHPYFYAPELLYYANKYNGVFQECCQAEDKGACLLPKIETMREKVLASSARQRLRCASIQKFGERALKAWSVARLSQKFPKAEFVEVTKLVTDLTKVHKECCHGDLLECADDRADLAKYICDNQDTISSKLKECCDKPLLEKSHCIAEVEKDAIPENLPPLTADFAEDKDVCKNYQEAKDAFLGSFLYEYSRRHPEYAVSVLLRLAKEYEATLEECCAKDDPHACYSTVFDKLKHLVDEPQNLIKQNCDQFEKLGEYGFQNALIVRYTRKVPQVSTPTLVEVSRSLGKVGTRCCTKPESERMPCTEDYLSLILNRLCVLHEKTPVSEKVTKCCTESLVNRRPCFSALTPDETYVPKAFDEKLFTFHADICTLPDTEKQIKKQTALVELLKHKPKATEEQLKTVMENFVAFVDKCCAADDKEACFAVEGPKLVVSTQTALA
Method in brief: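 Compound was incubated with BSA standard solution and the bound fraction separated by centrifugal ultrafiltration. Free compound was quantified by HPLC. Binding degree = (Cb–Ca)/Cb, where Cb and Ca are the compound concentrations before and after interaction with BSA.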

[13] = Cytotoxicity against human HEK293 cells at 64 ug/ml after 48 hrs by MTT assay; type: cell-based; conditions: read-out: INH
Method in brief: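 HEK293 cells were exposed to compound at 64 μg/mL and assessed by standard MTT. Inhibitory rate was recorded across three independent experiments.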

Structure (SMILES)	MIC (Staphylococcus aureus [1])	MIC (Enterococcus faecalis [2])	MIC (Escherichia coli [3])	further results
Brc1cccc(CNCCCNc2nc3ccccc3o2)c1	16 µg/mL (≈ 44.4 µM)	8 µg/mL (≈ 22.2 µM)	32 µg/mL (≈ 88.8 µM)	–
Clc1ccc(CNCCNc2nc3ccccc3s2)cc1	8 µg/mL (≈ 25.2 µM)	32 µg/mL (≈ 101 µM)	> 64 µg/mL	–
Brc1cccc(CNCCNc2nc3ccccc3o2)c1	8 µg/mL (≈ 23.1 µM)	64 µg/mL (≈ 185 µM)	> 64 µg/mL	–
COc1ccc2nc(NCCCNCc3ccc(Cl)c(Cl)c3)sc2c1	4 µg/mL (≈ 10.1 µM)	4 µg/mL (≈ 10.1 µM)	> 64 µg/mL	–
COc1ccc(CNCCCNc2nc3ccccc3s2)cc1	64 µg/mL (≈ 195 µM)	64 µg/mL (≈ 195 µM)	> 64 µg/mL	–
Oc1ccc(CNCCNc2nc3ccccc3s2)cc1	16 µg/mL (≈ 53.4 µM)	32 µg/mL (≈ 107 µM)	> 64 µg/mL	–
Fc1ccc2sc(NCCCNCc3ccc(Cl)c(Cl)c3)nc2c1	1 µg/mL (≈ 2.6 µM)	2 µg/mL (≈ 5.2 µM)	32 µg/mL (≈ 83.3 µM)	–
Fc1ccc2nc(NCCCNCc3ccc(Cl)c(Cl)c3)sc2c1	1 µg/mL (≈ 2.6 µM)	2 µg/mL (≈ 5.2 µM)	32 µg/mL (≈ 83.3 µM)	–
Brc1cccc(CNCCCNc2nc3ccccc3s2)c1	16 µg/mL (≈ 42.5 µM)	8 µg/mL (≈ 21.3 µM)	32 µg/mL (≈ 85 µM)	–
Clc1ccc2oc(NCCCNCc3ccc(Cl)c(Cl)c3)nc2c1	2 µg/mL (≈ 5.2 µM)	4 µg/mL (≈ 10.4 µM)	32 µg/mL (≈ 83.2 µM)	–
Clc1ccc(CNCCNc2nc3ccccc3s2)cc1Cl	32 µg/mL (≈ 90.8 µM)	64 µg/mL (≈ 182 µM)	> 64 µg/mL	–
c1ccc(CNCCCNc2nc3ccccc3o2)cc1	> 64 µg/mL	> 64 µg/mL	> 64 µg/mL	–
Clc1ccc(CNCCCNc2nc3ccccc3o2)c(Cl)c1	8 µg/mL (≈ 22.8 µM)	4 µg/mL (≈ 11.4 µM)	> 64 µg/mL	–
COc1ccc(CNCCNc2nc3ccccc3s2)cc1	32 µg/mL (≈ 102 µM)	32 µg/mL (≈ 102 µM)	> 64 µg/mL	–
Fc1cc2nc(NCCCNCc3ccc(Cl)c(Cl)c3)sc2cc1F	0.5 µg/mL (≈ 1.24 µM)	1 µg/mL (≈ 2.49 µM)	32 µg/mL (≈ 79.5 µM)	MIC (Staphylococcus aureus [4]): 0.5 µg/mL (≈ 1.24 µM); MIC (Staphylococcus aureus [5]): 1 µg/mL (≈ 2.49 µM); MIC (Streptococcus pneumoniae [6]): 4 µg/mL (≈ 9.94 µM); MIC (Streptococcus pneumoniae [7]): 4 µg/mL (≈ 9.94 µM); MIC (Enterococcus faecalis [8]): 1 µg/mL (≈ 2.49 µM); MIC (Enterococcus faecalis [9]): 1 µg/mL (≈ 2.49 µM); MIC (Enterococcus faecium [10]): 2 µg/mL (≈ 4.97 µM); MIC (Enterococcus faecium [11]): 2 µg/mL (≈ 4.97 µM); MIC (Escherichia coli [12]): > 64 µg/mL; IC50 (HEK293): > 64 µg/mL; Activity (Albumin): 1.4%; cytotoxicity at 48 h, 64 ug/ml [13]: 15%
Fc1cc2nc(NCCCNCc3ccc(Cl)c(Cl)c3)oc2cc1F	1 µg/mL (≈ 2.59 µM)	2 µg/mL (≈ 5.18 µM)	32 µg/mL (≈ 82.9 µM)	–
c1ccc(CNCCNc2nc3ccccc3s2)cc1	> 64 µg/mL	> 64 µg/mL	> 64 µg/mL	–
Clc1ccc(CNCCCNc2nc3ccccc3s2)cc1	16 µg/mL (≈ 48.2 µM)	8 µg/mL (≈ 24.1 µM)	> 64 µg/mL	–
Fc1ccc2nc(NCCCNCc3ccc(Cl)c(Cl)c3)oc2c1	1 µg/mL (≈ 2.72 µM)	4 µg/mL (≈ 10.9 µM)	32 µg/mL (≈ 86.9 µM)	–
Clc1ccc(CNCCNc2nc3ccccc3o2)cc1Cl	16 µg/mL (≈ 47.6 µM)	8 µg/mL (≈ 23.8 µM)	> 64 µg/mL	–
Clc1ccc2nc(NCCCNCc3ccc(Cl)c(Cl)c3)sc2c1	4 µg/mL (≈ 9.98 µM)	2 µg/mL (≈ 4.99 µM)	32 µg/mL (≈ 79.8 µM)	–
